Assay results as given in ChEMBL document CHEMBL4020832, “Development of (6 R)-2-Nitro-6-[4-(trifluoromethoxy)phenoxy]-6,7-dihydro-5 H-imidazo[2,1- b][1,3]oxazine (DNDI-8219): A New Lead for Visceral Leishmaniasis” (J Med Chem, 2018).

Experiments:
[1] = Initial concentration in Sprague-Dawley rat at 1 mg/kg, iv by LC-MS/MS analysis; assay type: ADME, organism-based; conditions: in vivo
How it was run: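 Male Sprague-Dawley rats, fasted, dosed iv at 1 mg/kg as a solution in 20% NMP/40% PEG-400 in citrate buffer (pH 3). Plasma was analysed by LC–MS/MS and C0 was derived with WinNonlin-type PK analysis.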

Liver [2] = assay: Metabolic stability in human liver microsomes assessed as parent compound remaining at 1 uM after 1 hr; assay type: ADME, microsome
[3] = (§1) Cmax in Swiss albino mouse at 40 mg/kg, po by LC-MS/MS analysis; assay type: ADME, organism-based; parameters: dose 40 mg/kg, route oral; conditions: Swiss albino, in vivo
[4] = Half life in Swiss albino mouse at 40 mg/kg, po by LC-MS/MS analysis; assay type: ADME, organism-based; conditions: in vivo
[5] = Half life in Sprague-Dawley rat at 40 mg/kg, po by LC-MS/MS analysis; assay type: ADME, organism-based; conditions: in vivo
How it was run: (§2)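 Fasted male Sprague-Dawley rats. IV dose was 1 mg/kg as a solution in 20% NMP and 40% PEG-400 in citrate buffer (pH 3). Oral dose was 40–50 mg/kg as a suspension in 0.08% Tween 80 and 0.5% CMC in water. Plasma was analysed by LC–MS/MS. AUClast was taken to the last time point (24 or 48 h).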

[6] = Cmax in golden Syrian hamster at 50 mg/kg, po by LC-MS/MS analysis; assay type: ADME, organism-based, Mesocricetus auratus; parameters: dose 50 mg/kg, route oral; conditions: in vivo
How it was run: (§3)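 Fasted female golden Syrian hamsters. IV dose was 2 mg/kg as a solution in 20% NMP and 40% PEG-400 in citrate buffer (pH 3). Oral dosing at 40–50 mg/kg used PEG-400 as vehicle. Plasma was quantified by LC–MS/MS. AUClast was taken to the last time point (24 or 48 h).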

[7] = AUClast in Sprague-Dawley rat at 1 mg/kg, iv after 24 to 48 hrs by LC-MS/MS analysis; assay type: ADME, organism-based; conditions: in vivo; how it was run: as §2
[8] = Tmax in golden Syrian hamster at 50 mg/kg, po by LC-MS/MS analysis; assay type: ADME, organism-based, Mesocricetus auratus; conditions: in vivo
[9] = (§4) AUClast in Swiss albino mouse at 40 mg/kg, po after 24 to 48 hrs by LC-MS/MS analysis; assay type: ADME, organism-based; conditions: Swiss albino, in vivo
[10] = (§5) Cmax in Sprague-Dawley rat at 40 mg/kg, po by LC-MS/MS analysis; assay type: ADME, organism-based; parameters: dose 40 mg/kg, route oral; conditions: Sprague-Dawley, in vivo; how it was run: as §2
[11] = Half life in Sprague-Dawley rat at 1 mg/kg, iv by LC-MS/MS analysis; assay type: ADME, organism-based; conditions: in vivo; how it was run: as §2
[12] = AUClast in Sprague-Dawley rat at 40 mg/kg, po after 24 to 48 hrs by LC-MS/MS analysis; assay type: ADME, organism-based; conditions: in vivo
[13] = Metabolic stability in hamster liver microsomes assessed as parent compound remaining at 1 uM after 1 hr; assay type: ADME, microsome; conditions: read-out: Stability
[14] = AUClast in golden Syrian hamster at 50 mg/kg, po after 24 to 48 hrs by LC-MS/MS analysis; assay type: ADME, organism-based, Mesocricetus auratus; conditions: in vivo; how it was run: as §3
[15] = Clearance in Sprague-Dawley rat at 1 mg/kg, iv by LC-MS/MS analysis; assay type: ADME, organism-based; conditions: in vivo; how it was run: as §2
[16] = (§6) Tmax in Swiss albino mouse at 40 mg/kg, po by LC-MS/MS analysis; assay type: ADME, organism-based; conditions: Swiss albino, in vivo
[17] = Volume of distribution at steady state in Sprague-Dawley rat at 1 mg/kg, iv by LC-MS/MS analysis; assay type: ADME, organism-based; conditions: in vivo, read-out: Vdss
How it was run: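 Fasted male Sprague-Dawley rats received 1 mg/kg iv as a solution in 20% NMP/40% PEG-400 in citrate buffer pH 3. Plasma concentrations by LC–MS/MS used for PK parameter estimation.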

[18] = Half life in golden Syrian hamster at 50 mg/kg, po by LC-MS/MS analysis; assay type: ADME, organism-based, Mesocricetus auratus; conditions: in vivo
[19] = (§7) Tmax in Sprague-Dawley rat at 40 mg/kg, po by LC-MS/MS analysis; assay type: ADME, organism-based; conditions: Sprague-Dawley, in vivo
How it was run: (§8)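 Fasted male Sprague-Dawley rats dosed orally at 40–50 mg/kg as a suspension in 0.08% Tween 80/0.5% CMC in water. iv reference was 1 mg/kg in 20% NMP/40% PEG-400 in citrate buffer pH 3. Plasma analysed by LC–MS/MS. F from dose-normalized AUClast.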

[20] = (§9) Oral bioavailability in Sprague-Dawley rat at 40 mg/kg by LC-MS/MS analysis; assay type: ADME, organism-based; conditions: Sprague-Dawley, in vivo; how it was run: as §8
Liver [21] = assay: Metabolic stability in CD-1 mouse liver microsomes assessed as parent compound remaining at 1 uM after 1 hr; assay type: ADME, microsome
[22] = Half life in golden Syrian hamster at 40 mg/kg, po by LC-MS/MS analysis; assay type: ADME, organism-based, Mesocricetus auratus; conditions: in vivo
[23] = Clearance in golden Syrian hamster at 2 mg/kg, iv by LC-MS/MS analysis; assay type: ADME, organism-based, Mesocricetus auratus; conditions: in vivo
Liver [24] = assay: Metabolic stability in CD-1 mouse liver microsomes assessed as parent compound remaining at 0.5 uM after 0.5 hr; assay type: ADME, microsome
Mus musculus [25] = assay: as §1; assay type: ADME, organism-based; parameters: dose 40 mg/kg, route oral; conditions: in vivo
[26] = Cmax in golden Syrian hamster at 40 mg/kg, po by LC-MS/MS analysis; assay type: ADME, organism-based, Mesocricetus auratus; parameters: dose 40 mg/kg, route oral; conditions: in vivo; how it was run: as §3
Mus musculus [27] = assay: as §4; assay type: ADME, organism-based; conditions: in vivo
[28] = Metabolic stability in hamster liver microsomes assessed as parent compound remaining at 0.5 uM after 0.5 hr; assay type: ADME, microsome; conditions: read-out: Stability
Syrian golden hamster [29] = assay: Oral bioavailability in golden Syrian hamster at 40 mg/kg by LC-MS/MS analysis; assay type: ADME, organism-based, Mesocricetus auratus; conditions: in vivo
[30] = Half life in golden Syrian hamster at 2 mg/kg, iv by LC-MS/MS analysis; assay type: ADME, organism-based, Mesocricetus auratus; conditions: in vivo; how it was run: as §3
Mus musculus [31] = assay: as §6; assay type: ADME, organism-based; conditions: in vivo
Liver [32] = assay: Metabolic stability in human liver microsomes assessed as parent compound remaining at 0.5 uM after 0.5 hr; assay type: ADME, microsome
[33] = Volume of distribution at steady state in golden Syrian hamster at 2 mg/kg, iv by LC-MS/MS analysis; assay type: ADME, organism-based, Mesocricetus auratus; conditions: in vivo, read-out: Vdss
How it was run: (§10)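 Fasted female golden Syrian hamsters given 2 mg/kg iv as a solution in 20% NMP and 40% PEG-400 in citrate buffer pH 3. Plasma concentrations determined by LC–MS/MS to derive PK parameters.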

[34] = Tmax in golden Syrian hamster at 40 mg/kg, po by LC-MS/MS analysis; assay type: ADME, organism-based, Mesocricetus auratus; conditions: in vivo
[35] = AUClast in golden Syrian hamster at 40 mg/kg, po after 24 to 48 hrs by LC-MS/MS analysis; assay type: ADME, organism-based, Mesocricetus auratus; conditions: in vivo; how it was run: as §3
[36] = AUClast in golden Syrian hamster at 2 mg/kg, iv after 24 to 48 hrs by LC-MS/MS analysis; assay type: ADME, organism-based, Mesocricetus auratus; conditions: in vivo; how it was run: as §3
[37] = Initial concentration in golden Syrian hamster at 2 mg/kg, iv by LC-MS/MS analysis; assay type: ADME, organism-based, Mesocricetus auratus; conditions: in vivo; how it was run: as §10
Rattus norvegicus [38] = assay: as §5; assay type: ADME, organism-based; parameters: dose 40 mg/kg, route oral; conditions: in vivo; how it was run: as §2
[39] = Apparent permeability from apical to basolateral side in MDCK cells harboring MDR1 at 2 uM after 150 mins by LC-MS/MS analysis; assay type: ADME, cell-based, Canis lupus familiaris; conditions: dog
How it was run: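 MDCK-MDR1 monolayers were seeded at 2 × 10^5 cells/cm2 and grown to confluence over 4–7 days. Compound at 2 μM in 0.4% DMSO/HBSS was applied apically or basolaterally. Plates were incubated 150 min at 37 °C, 5% CO2, in triplicate. Quantitation was by LC–MS/MS analyte/internal-standard peak-area ratio.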

[40] = Octanol/phosphate buffer solution distribution coefficient, log D of the compound at pH 7.4 by LC-MS/MS method; assay type: physicochemical; conditions: octanol/water
How it was run: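 Shake-flask partition between octanol and 100 mM phosphate buffer pH 7.4 at room temperature, final matrix 1% DMSO. Phases quantified by LC–MS/MS.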

Rattus norvegicus [41] = assay: as §7; assay type: ADME, organism-based; conditions: in vivo; how it was run: as §8
Rattus norvegicus [42] = assay: as §9; assay type: ADME, organism-based; conditions: in vivo; how it was run: as §8
Syrian golden hamster [43] = assay: Oral bioavailability in golden Syrian hamster at 50 mg/kg by LC-MS/MS analysis; assay type: ADME, organism-based, Mesocricetus auratus; conditions: in vivo

Compound | C0 [1] [ng/mL] | Stability (Liver [2]) [%] | half-life [4] [h] | Cmax [6] [ng/mL] | AUC(0-t) [7] [µg·h/mL] | Tmax [8] [h] | half-life [11] [h] | remaining at 1 h, 1 µM [13] [%] | AUC(0-t) [14] [µg·h/mL] | clearance [15] [mL/min/kg] | Vd [17] [L/kg] | half-life [18] [h] | Stability (Liver [21]) [%] | half-life [22] [h] | clearance [23] [mL/min/kg] | Cmax (Mus musculus [25]) [ng/mL] | half-life [30] [h] | Vd [33] [L/kg] | AUC(0-t) [36] [µg·h/mL] | C0 [37] [ng/mL] | further results
O=[N+]([O-])c1cn2c(n1)OC[C@H](Oc1ccc(C(F)(F)F)cn1)C2 | 840 | 90 | 30 | 12000 | 2.47 | 3.3 | 2.7 | 48 | 71 | 6.1 | 1.5 | 3.1 | 92 |  |  |  |  |  |  |  | Cmax [3]: 96000 ng/mL; half-life [5]: 3.5 h; AUC(0-t) [9]: 1780 µg·h/mL; Cmax [10]: 18000 ng/mL; AUC(0-t) [12]: 164 µg·h/mL; Tmax [16]: 3.1 h; Tmax [19]: 2.7 h; bioavailability [20]: 100%
O=[N+]([O-])c1cn2c(n1)OC[C@H](OCc1ccc(-c3ccc(OC(F)(F)F)cc3F)cn1)C2 |  | 27 | 6.1 |  |  |  |  | 10 |  |  |  |  | 40 | 3.9 | 18 | 32000 | 3.9 | 4.2 | 1.89 | 940 | Stability (Liver [24]): 79%; Cmax [26]: 4200 ng/mL; AUClast (Mus musculus [27]): 265 µg·h/mL; remaining at 0.5 h, 0.5 µM [28]: 69%; F (Syrian golden hamster [29]): 74%; Tmax (Mus musculus [31]): 3.3 h; Stability (Liver [32]): 75%; Tmax [34]: 2 h; AUC(0-t) [35]: 26.7 µg·h/mL
O=[N+]([O-])c1cn2c(n1)OC[C@H](Oc1ccc(OC(F)(F)F)cc1)C2 | 540 |  | 7.8 |  | 1.51 |  | 3 | 19 |  | 11 | 2.7 |  |  | 2.2 |  | 21000 | 1.4 | 6.5 | 0.42 | 660 | Cmax [26]: 2100 ng/mL; AUClast (Mus musculus [27]): 272 µg·h/mL; Cmax (Rattus norvegicus [38]): 5200 ng/mL; F (Syrian golden hamster [29]): 100%; Papp [39]: 32.4 ×10⁻⁶ cm/s; Tmax (Mus musculus [31]): 5.3 h; Tmax [34]: 3.3 h; logD [40]: 2.59; AUC(0-t) [35]: 11.2 µg·h/mL; Tmax (Rattus norvegicus [41]): 6.7 h; F (Rattus norvegicus [42]): 100%
O=[N+]([O-])c1cn2c(n1)OC[C@H](OCc1ccc(-c3ccc(F)cc3F)nc1)C2 |  | 58 |  | 1100 |  | 1.7 |  | 10 | 3.4 |  |  | 17 | 67 |  | 59 |  | 1.4 | 5.4 | 0.71 | 520 | F (Syrian golden hamster [43]): 21%
